# p97 inhibitor = inhibitors of human p97 ATPase, primary screen, biochemical | hit rate 0.42% among 220,000 | recombinant p97 ATPase, Kinase-Glo ATP luminescence, 3 h | inhibition, % at 8 µM | AID 1481, 2009 | Transitional endoplasmic reticulum ATPase (Homo sapiens), P55072; in the data active = inhibition above about 15%
# M18AAP inhibitor = PfM18AAP inhibitors, malaria aminopeptidase, primary screen, biochemical, QFRET, recombinant enzyme; H-Glu-NHMec fluorogenic cleavage; hit rate 1.2% among 290,000; inhibition, % at 7.35 µM; AID 1822, 2009;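 active = inhibition above the campaign mean inhibition over all tested compounds plus 3 SD, cut at about 28% in these data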
# UPR XBP1 act = activators of adaptive XBP1 UPR arm, primary screen, cell-based, CHO-XBP1 luciferase reporter, luminescence, uHTS | IRE1-XBP1 UPR activation; percent of tunicamycin response, DMSO as zero | activation, % at 20 µM | hit rate 0.33% among 330,000 | AID 463104, 2010;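 active = versus positive control, 20 µM dose yields 30% or more activation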
#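 Material – CHO cell line with stable XBP1 luciferase reporter · Buffer or medium – F12 plus 10% FBS · Compound – single point, 20 µM final compound, 1% DMSO · Schedule – 16-18 h cell attachment at 37 °C, then 6 h compound exposure · Signal – Steady-Glo luminescence read · Benchmarks – high control tunicamycin 10 µg/mL final, low control DMSO vehicle only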
# HCV NS3 hel inh = inhibitors of HCV NS3 helicase, primary screen, biochemical, Cy5 molecular beacon fluorescence. NS3 helicase DNA unwinding. AID 1800, 2009. Hepatitis C virus NS3 helicase. hit rate 0.56% among 290,000. inhibition, % at 10.9 µM;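 active = inhibition above the mean of all tested compounds plus 3 SD, set per campaign, cut at about 35% in these data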
#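 Measured by: Cy5 fluorescence, 0 and 60 min reads / Assay system: NS3 helicase fragment of HCV / Control set: low DMSO, high thioflavine S at 110 µM / Times: 1 h reaction at 25 °C, ATP-initiated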
# CHOP inhibitor = inhibitors of CHOP promoter induction, primary screen, cell-based, unfolded protein response, luciferase reporter. hit rate 3.8% among 220,000. inhibition, % at 10 µM. CHO-K1 CHOP-promoter luciferase, tunicamycin-induced, 15-18 h;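 active = compounds that reduced the stress-induced luciferase reporter signal by more than about 70% of percent inhibition, limit read from the data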
# UPR CHOP act = activators of apoptotic CHOP UPR arm, primary screen, cell-based, CHO-CHOP luciferase reporter, luminescence, uHTS; activation, % at 10 µM; hit rate 0.34% among 330,000; AID 449763, 2010; UPR activation; percent of tunicamycin response over DMSO baseline;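 active = at 10 µM dose, activation of 40% or more, normalized to positive control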
#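 measured by = luciferase luminescence | assay system = CHO-CHOP cells, stable luciferase reporter of PERK-eIF2a-CHOP signalling | amount = 500 reporter cells seeded per well | timing = 6 h compound exposure at 37 °C after overnight seeding | controls = positive tunicamycin 10 µg/mL, negative DMSO alone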
# Numbers stand for hits; 0 = inactive; - = no result given. Only some compounds are listed: those with a hit (about 4.5% of all), similar ones and a draw of the others.
SMILES,p97 inhibitor,M18AAP inhibitor,UPR XBP1 act,HCV NS3 hel inh,CHOP inhibitor,UPR CHOP act
CCCc1cc(C(=O)Nc2cc(OC)ccc2OC)cs1,-,0,0,0,-,0
Cc1nn(S(=O)(=O)c2cccs2)c(C)c1Sc1ccc([N+](=O)[O-])cc1,0,0,0,0,0,0
COc1cccc(C(=O)O[C@H]2[C@H](C)NS(=O)(=O)[C@H]3C[C@@H]4C=C[C@]23O4)c1,-,-,0,-,-,0
Cc1cc(C(=O)OC(C)C(=O)Nc2nc(-c3ccccc3)cs2)c(C)o1 (configuration not stated),0,0,0,0,0,0
O=C(Nc1cc(F)cc(F)c1)c1sc(Cl)nc1-c1ccccc1,0,0,0,0,75,0
Cc1cc(-c2ccccc2)[nH]c(=O)c1C#N,0,0,0,0,0,0
O=S(=O)(Cc1ccccc1)N=Nc1c(O)[nH]c2ccc(Br)cc12,0,0,0,0,0,0
O=C(CS(=O)(=O)c1ccccc1)Nc1nc(-c2ccccc2)cs1,0,0,0,0,0,0
COc1cccc(-c2nc(NC(C)C)c3ccccc3n2)c1O,0,0,0,0,0,0
O=C(N[C@@H]1CCC(=O)N(CC[C@H](Sc2ccccc2)c2ccccc2)CC1)OCc1ccccc1,-,0,0,0,-,0
CCCOc1ccc(C(=O)Nc2ccc(S(=O)(=O)Nc3onc(C)c3C)cc2)cc1,0,0,0,0,0,0
Cc1ccc(S(=O)(=O)Nc2ccc(-c3csc(-c4ccccc4)n3)cc2)cc1,0,0,0,0,94,0
O=C(Cc1cccc2ccccc12)N/N=C1\CCCc2ccccc21,0,0,0,0,92,0
Cc1cccc(N2CCN(C(=O)C3CCC(=O)N(C4CC4)C3)CC2)c1C (configuration not stated),-,0,0,0,-,0
COc1ccc(/C=C/c2nc(-c3ccccc3O)n[nH]2)cc1,0,0,0,0,78.9,0
O=C(CN1C(=O)NC2(CCCc3ccccc32)C1=O)c1ccc(F)c(F)c1 (configuration not stated),-,-,0,-,-,0
COc1cc(C(=O)Nc2cccc3c2CCCC3)cc(OC)c1OC,-,0,0,0,-,0
COc1cccc(NC(=O)c2nnn(Cc3ccc(Br)cc3F)c2N)c1,0,0,0,0,73,0
COC(=O)N/N=C/c1cc(OC)c(O)c([N+](=O)[O-])c1,0,0,0,0,0,0
CC(C)[C@H](NC(=O)c1ccccc1)C(=O)OCC(=O)/C=C1/N(C)c2ccccc2C1(C)C,0,0,0,0,70,0
CN(C)/C=C1/C(=O)N(c2ccc([N+](=O)[O-])cc2)N=C1c1ccccc1,0,0,0,0,0,0
Cc1nc2cc3nc(C)sc3cc2s1,0,29,0,0,0,0
O=C(CN1C(=O)c2ccccc2S1(=O)=O)c1ccccc1,0,0,0,0,0,0
CC1(C)C(C=C(Cl)Cl)C1C(=O)N1CCN(c2ccccc2)CC1 (configuration not stated),0,0,0,0,78,0
Cc1ccccc1CS(=O)(=O)Cc1ccc(C(=O)NCCCN2CCCC2=O)o1,0,0,0,0,73,0
SMILES,p97 inhibitor,M18AAP inhibitor,UPR XBP1 act,HCV NS3 hel inh,CHOP inhibitor,UPR CHOP act
COc1ccc(/C=C(/C(=O)Nc2ccccc2C(=O)NC(C)C)c2ccccc2)cc1,0,0,0,0,74,0
CCOc1ccccc1NC(=O)C(CC(C)C)NC(=O)C1CCC(C)CC1 (configuration not stated),0,0,0,0,0,0
CCn1c(Cn2nnc(-c3ccccc3)n2)nnc1SCc1ccc(Cl)c(Cl)c1,0,0,0,0,81,0
O=c1[nH]nc(Cc2ccc(Cl)cc2Cl)c2ccccc12,0,0,0,0,80,0
O=C(Nc1nc2c(s1)CCCC2)c1cc(-c2ccccc2)nc2ccccc12,0,0,0,0,81,0
CCC1CCC(C(=O)NC(C(=O)Nc2ccc3c(c2)OCCO3)C(C)C)CC1 (configuration not stated),0,0,0,0,83.3,0

# Assay outcomes from PubChem.
